{"data": "Experimental data from different studies", "read-out": "enzyme activity", "action": "inhibitor", "gag-pol reverse transcriptase": "Gag-Pol polyprotein, reverse transcriptase (gag-pol, Human immunodeficiency virus type 1 group M subtype B, UniProt P04585)", "gag-pol protease": "Gag-Pol polyprotein, protease (gag-pol, Human immunodeficiency virus type 1 group M subtype B, UniProt P04585)", "note": "Each line is one published result; the experiments were not run side by side."}
{"SMILES": "N#Cc1cn(Cc2ccccc2)c2ncc(Br)cc12", "target": "gag-pol reverse transcriptase", "technique": "FRET", "quantity": "IC50", "value": "> 100000 nM"}
{"SMILES": "Oc1cc2c(cc1O)C(c1ccccc1)CNCC2 (racemic)", "target": "Gag-Pol polyprotein, integrase (gag-pol, Human immunodeficiency virus type 1 group M subtype B, UniProt P04585)", "quantity": "IC50", "value": "> 25000 nM"}
{"SMILES": "CC(C)C[C@H]1C(N2CC[C@H](N3C(=O)C=C(OC(C)(C)C)[C@@H]3C)C2)=CC(=O)N1[C@H]1CCN(C2=CC(=O)N[C@H]2Cc2ccccc2)C1", "target": "gag-pol protease", "technique": "fluorescence", "quantity": "IC50", "value": "54900 nM"}
{"SMILES": "COc1ccc(S(=O)(=O)N(CC(C)C)C[C@@H](O)[C@@H]2Cc3ccc(cc3)OCCCC=CCCc3c(O)cccc3C(=O)N2)cc1", "target": "gag-pol protease", "quantity": "Ki", "value": "10 nM"}
{"SMILES": "CC(C)CN(C[C@@H](O)[C@H](Cc1ccccc1)NC(=O)O[C@H]1CCO[C@H]2OCC[C@H]21)S(=O)(=O)c1ccc(B(O)O)cc1", "target": "gag-pol protease", "quantity": "Ki", "value": "0.0021 nM"}
{"SMILES": "COc1ccc2c(c1)OCCCCCCCCCN(C[C@@H](O)[C@H](Cc1ccccc1)NC(=O)O[C@H]1CO[C@H]3OCC[C@H]31)S2(=O)=O", "target": "gag-pol protease", "quantity": "Ki", "value": "< 0.7 nM"}
{"SMILES": "C=CCCCOc1ccc(C[C@H](NC(=O)c2cccc(O)c2CCC=C)[C@H](O)CN(CC(C)C)S(=O)(=O)c2ccc(OC)cc2)cc1", "target": "gag-pol protease", "quantity": "Ki", "value": "45 nM"}
{"SMILES": "C=CCn1cc(C#N)c2cc(C#N)cnc21", "target": "gag-pol reverse transcriptase", "technique": "FRET", "quantity": "IC50", "value": "> 100000 nM"}
{"SMILES": "C=CCCOc1ccc(C[C@H](NC(=O)c2cccc(O)c2CCC=C)[C@H](O)CN(CC(C)C)S(=O)(=O)c2ccc(OC)cc2)cc1", "target": "gag-pol protease", "quantity": "Ki", "value": "7 nM"}
{"SMILES": "COc1ccc(S(=O)(=O)N(CC(C)C)C[C@@H](O)[C@H](Cc2ccccc2)NC(=O)OC2CO[C@H]3OCC(F)(F)[C@@H]23)cc1 (stereo partly shown)", "target": "gag-pol protease", "quantity": "Ki", "value": "0.022 nM"}
{"SMILES": "CCCc1c2c(nc3c1c(C#N)cn3C1CCCCC1)CCC2=O", "target": "gag-pol reverse transcriptase", "technique": "FRET", "quantity": "IC50", "value": "> 100000 nM"}
{"SMILES": "CC(C)C[C@H]1C(OC(C)(C)C)=CC(=O)N1[C@H]1CCN(C2=CC(=O)NC2Cc2ccccc2)C1 (stereo partly shown)", "target": "gag-pol protease", "technique": "fluorescence", "quantity": "IC50", "value": "516000 nM"}
{"SMILES": "C[C@H](Cn1cnc2c(N)ncnc21)OCP(=O)(O)O", "target": "gag-pol reverse transcriptase", "quantity": "IC50", "value": "950 nM"}
